Laboratory results as given in ChEMBL document CHEMBL3804768, “Structure-Activity Relationship Studies of Mitogen Activated Protein Kinase Interacting Kinase (MNK) 1 and 2 and BCR-ABL1 Inhibitors Targeting Chronic Myeloid Leukemic Cells” (J Med Chem, 2016).
Converted amounts (≈) assume the structure as drawn.

Columns and labels:
[1] = biological target: MAP kinase-interacting serine/threonine-protein kinase 2 (Homo sapiens, UniProt Q9HBH9); assay: Inhibition of N-terminal GST-tagged MNK2 kinase domain (72 to 385 residues) (unknown origin) expressed in Escherichia coli BL21(DE3) cells using JH3 peptide substrate preincubated for 10 mins followed by substrate addition measured after 60 mins by mobility shift assay
[2] = biological target: MAP kinase-interacting serine/threonine-protein kinase 1 (Homo sapiens, UniProt Q9BUB5); assay: Inhibition of N-terminal GST-tagged MNK1 kinase domain (37 to 341 residues) (unknown origin) expressed in Escherichia coli BL21(DE3) cells using JH3 peptide substrate preincubated for 10 mins followed by substrate addition measured after 60 mins by mobility shift assay
Bcr/Abl fusion protein = Bcr/Abl fusion protein (Homo sapiens, UniProt P00519); assay: Inhibition of BCR fused full length human recombinant N-terminal His-tagged ABL (2 to 1130 residues) expressed in baculovirus expression system using FL-peptide 2 substrate preincubated for 10 mins followed by substrate addition measured after 60 mins by mobility shift assay
K562 [3] = assay: Antitumor activity against human K562 cells over expressing eIF4E xenografted in NOD-SCID mouse assessed as tumor growth inhibition at 200 mg/kg, po qd administered through oral gavage for 14 days relative to control; assay type: functional; conditions: 336 h, read-out: TGI
Outline: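 Female SCID mice, 7-10 weeks old, received 1 x 10^7 K562 eIF4E-overexpressing cells subcutaneously. At tumor volumes of 75-245 mm³ (w²×l/2) mice were randomized and gavaged once daily for 14 days at 10 mL/kg.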

[4] = Antiproliferative activity against human KCL22 cells after 48 hrs by Cell-Titer-Glo luminescent cell viability assay; assay type: functional; conditions: KCL-22, 48 h
[5] = Antiproliferative activity against human JURL-MK1 cells after 48 hrs by Cell-Titer-Glo luminescent cell viability assay; assay type: functional; conditions: JURL-MK1, 48 h
[6] = Antiproliferative activity against human BV173 cells after 48 hrs by Cell-Titer-Glo luminescent cell viability assay; assay type: functional; conditions: BV-173, 48 h
Outline: (§1)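 Cells seeded at 5000 per well in growth medium, exposed to serial doses from 0.003 μM to 50 μM for 48 h at 37 °C, 5% CO2. Viability was read by CellTiter-Glo luminescence and GI50 taken from the dose-response curve. Dose response was run in triplicate and the curve repeated twice. K562 eIF4E-overexpressing cells were cultured in RPMI with 10% FBS.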

[7] = Antiproliferative activity against human EM2 cells after 48 hrs by Cell-Titer-Glo luminescent cell viability assay; assay type: functional; conditions: EM-2, 48 h; outline: as §1
K562 [8] = assay: Antiproliferative activity against human K562 cells after 48 hrs by Cell-Titer-Glo luminescent cell viability assay; assay type: functional; conditions: K562, 48 h; outline: as §1
K562 [9] = assay: Antiproliferative activity against human K562 cells over expressing eIF4E after 48 hrs by Cell-Titer-Glo luminescent cell viability assay; assay type: functional; conditions: K562, 48 h; outline: as §1
Cytochrome P450 3A4 = Cytochrome P450 3A4 (Homo sapiens, UniProt P08684); assay: Inhibition of CYP3A4 (unknown origin); assay type: ADME
[10] = Permeability of compound by PAMPA; assay type: ADME; conditions: read-out: permeability
[11] = biological target: Tyrosine-protein kinase ABL1 (Homo sapiens, UniProt P00519, T315I); assay: Inhibition of full length human recombinant N-terminal His-tagged ABL (2 to 1130 residues) T315I mutant expressed in baculovirus expression system using FL-peptide 2 substrate preincubated for 10 mins followed by substrate addition measured after 60 mins by mobility shift assay
Outline: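 Buffer is 100 mM HEPES pH 7.5, 10 mM MgCl2, 0.004% Tween 20, 1 mM DTT, 0.003% Brij L23. Enzyme and compound sit 10 min before ATP/substrate is added. The reaction runs 60 min at room temperature, is stopped with 10 mM EDTA, and is read by mobility shift.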

[12] = Thermodynamic solubility in pH 7 pION buffer at 500 uM incubated for 18 hrs by UV-spectrophotometry; assay type: physicochemical; conditions: read-out: Therm_solubility
Cytochrome P450 2D6 = Cytochrome P450 2D6 (Homo sapiens, UniProt P10635); assay: Inhibition of CYP2D6 (unknown origin); assay type: ADME
[13] = biological target: MAP kinase-interacting serine/threonine-protein kinase 1/2 (Homo sapiens, UniProt Q9HBH9+Q9BUB5); assay: Inhibition of MNK1/MNK2 in human HeLa cells assessed as reduction in phosphorylation of eIF4E at Ser209 after 2 hrs by AlphaScreen SureFire assay; assay type: cell-based
Outline: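 HeLa cells were grown in DMEM with 10% FBS and penicillin/streptomycin, seeded at 30,000 per well and left 24 h. They were then exposed to serially diluted compound in serum-free DMEM for 2 h at 37 °C and lysed with shaking for 20 min. Phospho-eIF4E Ser209 was read by AlphaScreen SureFire with 2 h acceptor and 2 h donor steps at room temperature. Dose response was run in triplicate.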

[14] = Thermodynamic solubility in pH 4 pION buffer at 500 uM incubated for 18 hrs by UV-spectrophotometry; assay type: physicochemical; conditions: read-out: Therm_solubility

Cytochrome P450 2D6, sequence (P10635 whole entry): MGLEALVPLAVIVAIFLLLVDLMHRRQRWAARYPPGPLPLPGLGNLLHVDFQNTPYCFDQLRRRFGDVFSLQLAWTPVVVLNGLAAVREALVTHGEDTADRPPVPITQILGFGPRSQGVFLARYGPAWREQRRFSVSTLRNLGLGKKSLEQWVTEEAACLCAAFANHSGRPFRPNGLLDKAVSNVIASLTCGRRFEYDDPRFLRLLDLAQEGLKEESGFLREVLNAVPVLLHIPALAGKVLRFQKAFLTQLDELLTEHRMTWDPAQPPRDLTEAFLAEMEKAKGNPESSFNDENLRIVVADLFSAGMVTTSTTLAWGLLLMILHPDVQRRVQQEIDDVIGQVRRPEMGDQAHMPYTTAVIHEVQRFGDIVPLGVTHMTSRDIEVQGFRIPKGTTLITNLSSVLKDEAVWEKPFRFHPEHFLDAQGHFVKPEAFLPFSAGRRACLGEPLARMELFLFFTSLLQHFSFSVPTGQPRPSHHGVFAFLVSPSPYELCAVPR
MAP kinase-interacting serine/threonine-protein kinase 1, sequence (Q9BUB5 whole entry, the tested form may be a part): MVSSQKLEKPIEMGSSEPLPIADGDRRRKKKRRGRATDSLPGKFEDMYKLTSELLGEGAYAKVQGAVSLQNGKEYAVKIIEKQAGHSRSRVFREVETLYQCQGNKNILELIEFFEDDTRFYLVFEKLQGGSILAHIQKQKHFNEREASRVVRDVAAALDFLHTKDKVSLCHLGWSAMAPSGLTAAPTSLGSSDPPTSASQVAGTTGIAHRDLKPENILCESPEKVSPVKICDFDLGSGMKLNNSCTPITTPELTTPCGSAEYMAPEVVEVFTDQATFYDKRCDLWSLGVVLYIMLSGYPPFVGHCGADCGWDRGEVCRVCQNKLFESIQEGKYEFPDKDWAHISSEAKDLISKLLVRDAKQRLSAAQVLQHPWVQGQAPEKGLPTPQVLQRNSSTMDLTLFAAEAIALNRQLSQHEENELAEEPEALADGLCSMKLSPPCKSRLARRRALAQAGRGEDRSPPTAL
MAP kinase-interacting serine/threonine-protein kinase 2, sequence (Q9HBH9 whole entry, the tested form may be a part): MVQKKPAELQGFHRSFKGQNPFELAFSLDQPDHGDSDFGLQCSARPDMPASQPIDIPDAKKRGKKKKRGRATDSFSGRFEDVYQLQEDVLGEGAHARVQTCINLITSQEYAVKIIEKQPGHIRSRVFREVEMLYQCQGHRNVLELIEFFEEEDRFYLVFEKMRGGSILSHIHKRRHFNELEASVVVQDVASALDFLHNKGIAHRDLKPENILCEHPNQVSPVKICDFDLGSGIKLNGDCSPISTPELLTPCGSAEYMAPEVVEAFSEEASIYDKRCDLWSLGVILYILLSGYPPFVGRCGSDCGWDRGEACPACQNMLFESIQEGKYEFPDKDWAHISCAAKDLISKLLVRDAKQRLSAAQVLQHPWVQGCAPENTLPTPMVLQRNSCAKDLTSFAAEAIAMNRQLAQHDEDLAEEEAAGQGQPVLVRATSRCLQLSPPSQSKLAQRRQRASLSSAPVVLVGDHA
Cytochrome P450 3A4, sequence (P08684 whole entry): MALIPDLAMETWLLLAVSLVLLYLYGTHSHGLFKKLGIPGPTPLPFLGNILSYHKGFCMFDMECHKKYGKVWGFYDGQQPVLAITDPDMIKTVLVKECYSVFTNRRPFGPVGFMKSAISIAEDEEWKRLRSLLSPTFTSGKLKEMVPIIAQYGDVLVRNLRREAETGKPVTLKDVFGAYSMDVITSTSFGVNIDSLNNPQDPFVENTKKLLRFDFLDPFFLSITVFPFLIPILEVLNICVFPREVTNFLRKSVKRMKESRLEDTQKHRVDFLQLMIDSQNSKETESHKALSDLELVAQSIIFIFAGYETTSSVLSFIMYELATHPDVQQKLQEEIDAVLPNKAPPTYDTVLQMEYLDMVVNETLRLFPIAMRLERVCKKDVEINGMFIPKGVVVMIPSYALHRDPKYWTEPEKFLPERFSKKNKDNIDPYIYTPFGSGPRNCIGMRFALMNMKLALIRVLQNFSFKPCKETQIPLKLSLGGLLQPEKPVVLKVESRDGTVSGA

IC50 [1]	IC50 [2]	IC50 (Bcr/Abl fusion protein)	SMILES	GI50 (K562 [9])	IC50 [13]	other results
> 10000 nM	> 10000 nM	> 10000 nM	CCN1CCC(Cc2ccc(NC(=O)COc3ccc(-c4cccnc4)cc3)cc2C(F)(F)F)CC1	–	–	–
6860 nM	> 10000 nM	> 10000 nM	CCN1CCN(Cc2ccc(NC(=O)COc3ccc(-c4ccc(C(=O)NC)nc4)cc3)cc2C(F)(F)F)CC1	–	–	–
–	–	–	Cc1ccc(NC(=O)c2ccc(CN3CCN(C)CC3)cc2)cc1Nc1nccc(-c2cccnc2)n1 [IMATINIB]	–	–	inhibition in vivo at 200 mg/kg (K562 [3]): 57%; GI50 [4]: 430 nM; GI50 [5]: 60 nM; GI50 [6]: 100 nM; GI50 [7]: 260 nM; GI50 (K562 [8]): 200 nM
> 10000 nM	> 10000 nM	> 10000 nM	CCN1CCN(Cc2ccc(NC(=O)COc3ccc(-c4ccccn4)cc3)cc2C(F)(F)F)CC1	–	–	–
14 nM	570 nM	> 10000 nM	CCN1CCN(Cc2ccc(NC(=O)COc3ccc(-c4cccnc4)cc3)cc2C(F)(F)F)CC1	> 10000 nM	98 nM	–
130 nM	> 10000 nM	> 10000 nM	CCN1CCN(Cc2ccc(NC(=O)COc3ccc(-c4cccnc4)cc3)cc2C2CC2)CC1	–	–	–
8 nM	370 nM	580 nM	CCN1CCN(Cc2ccc(NC(=O)Cc3ccc(Oc4ccnc(NC)c4)cc3)cc2C(F)(F)F)CC1	–	–	–
22 nM	3690 nM	> 10000 nM	CCN1CCN(Cc2ccc(NC(=O)Cc3ccc(Oc4cc(NC)ncn4)cc3)cc2C(F)(F)F)CC1	–	–	–
10 nM	540 nM	3880 nM	CCN1CCN(Cc2ccc(NC(=O)Cc3ccc(Oc4ccncc4)cc3)cc2C(F)(F)F)CC1	–	–	–
11 nM	350 nM	> 10000 nM	CCN1CCN(Cc2ccc(NC(=O)CNc3ccc(-c4cccnc4)cc3)cc2C(F)(F)F)CC1	–	–	–
1910 nM	> 10000 nM	> 10000 nM	CCN1CCN(Cc2ccc(NC(=O)COc3ccc(-c4ccncc4)cc3)cc2C(F)(F)F)CC1	–	–	–
82 nM	4510 nM	> 10000 nM	CCC1CCN(Cc2ccc(NC(=O)COc3ccc(-c4cccnc4)cc3)cc2C(F)(F)F)CC1	–	–	–
12 nM	350 nM	> 10000 nM	O=C(COc1ccc(-c2cccnc2)cc1)Nc1ccc(CN2CCNCC2)c(C(F)(F)F)c1	–	–	–
> 10000 nM	> 10000 nM	> 10000 nM	CCN1CCN(Cc2ccc(NC(=O)C(C)Oc3ccc(-c4cccnc4)cc3)cc2C(F)(F)F)CC1 (configuration not stated)	–	–	–
760 nM	> 10000 nM	> 10000 nM	CCN1CCN(Cc2ccc(CC(=O)Nc3ccc(Oc4cc(NC)ncn4)cc3)cc2C(F)(F)F)CC1	–	–	–

SMILES	IC50 [1]	IC50 [2]	IC50 (Bcr/Abl fusion protein)	GI50 (K562 [9])	IC50 [13]	other results
CCN1CCN(Cc2ccc(NC(=O)CNc3ccc(-c4ccc(NC(C)=O)nc4)cc3)cc2C(F)(F)F)CC1	44 nM	5980 nM	380 nM	340 nM	320 nM	IC50 (Cytochrome P450 3A4): 3200 nM; Papp [10]: 26.2 ×10⁻⁶ cm/s; IC50 [11]: 90 nM; solubility thermodynamic at 18 h, 500 µM [12]: 0.6 µg/mL (≈ 1.08 µM); IC50 (Cytochrome P450 2D6): > 20000 nM
CC(=O)Nc1ccc(-c2ccc(NCC(=O)Nc3ccc(CN4CCNCC4)c(C(F)(F)F)c3)cc2)cn1	32 nM	3920 nM	880 nM	400 nM	200 nM	IC50 (Cytochrome P450 3A4): 2400 nM; Papp [10]: 1.13 ×10⁻⁶ cm/s; IC50 [11]: 240 nM; solubility thermodynamic at 18 h, 500 µM [14]: 132 µg/mL (≈ 250 µM); IC50 (Cytochrome P450 2D6): > 20000 nM
CCN1CCN(Cc2ccc(NC(=O)COc3ccc(-c4ccc(NC(C)=O)nc4)cc3)cc2C(F)(F)F)CC1	33 nM	5680 nM	390 nM	100 nM	680 nM	IC50 [11]: 170 nM
O=C(CNc1ccc(-c2ccc(NC(=O)C3CC3)nc2)cc1)Nc1ccc(CN2CCNCC2)c(C(F)(F)F)c1	8 nM	510 nM	210 nM	80 nM	320 nM	IC50 (Cytochrome P450 3A4): 1100 nM; Papp [10]: 5.53 ×10⁻⁶ cm/s; IC50 [11]: 100 nM; solubility thermodynamic at 18 h, 500 µM [14]: 109 µg/mL (≈ 197 µM); IC50 (Cytochrome P450 2D6): > 20000 nM
CC(C)C(=O)Nc1ccc(-c2ccc(NCC(=O)Nc3ccc(CN4CCNCC4)c(C(F)(F)F)c3)cc2)cn1	130 nM	7700 nM	> 10000 nM	3300 nM	860 nM	IC50 [11]: > 10000 nM
